Only some compounds are listed: those with a hit (about 4.1% of all), similar ones and a draw of the others.
KCNQ1 act: potentiators or activators of human KCNQ1 potassium channel; CHO-K1 KCNQ1, thallium flux FluxOR fluorescence; stronger effect = higher value; B-score at 10 µM; 310,000 compounds, 0.35% hits;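 active = fluorescence ratio B-score, a plate-corrected score, at least three library SD, with initial intensity B-score within 5 SD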
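assay system = KCNQ1-transfected CHO-K1 cells | medium = assay buffer with matched DMSO | probe or stimulus = depolarizing K+/Tl+ stimulus, K2SO4 and Tl2SO4 each 12.5 mM in 5x stock | dosing = single dose | incubation = dye 90 min, compound 20 min, room temperature | detection = kinetic FluxOR fluorescence, 10 s baseline plus 110 s post-stimulus | evaluation = ratio B score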
KCNQ1 block: blocks the human KCNQ1 potassium channel; P51787; CHO-K1 KCNQ1, FluxOR thallium flux fluorescence; stronger effect = higher value; B-score at 10 µM; 310,000 compounds, 1.3% hits; AID 2642;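 active = compounds whose thallium flux B-score, printed positive for inhibition, exceeds three library SD while starting fluorescence stays within three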;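 note: channel opened by potassium depolarization with thallium stimulus after 20 min compound exposure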
KCNK9 inh: human KCNK9 channel inhibition; Q9NPC2; HEK293 KCNK9, FluxOR thallium flux fluorescence; stronger effect = lower value; B-score at 10 µM; 310,000 compounds, 1.2% hits; AID 488922;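 active = ratio B-score over 3 SD below the library mean, with starting fluorescence within 5 SD of its mean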;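 note: negative B-score means less thallium flux so channel inhibition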
KCNK3 block: human KCNK3 channel inhibition, primary screen; 340,000 compounds, 0.84% hits; CHO-KCNK3 thallium flux, FluxOR fluorescence; stronger effect = lower value; B-score at 10 µM;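 active = B-score under library mean minus 4 SD, starting fluorescence ratio at most library mean plus 5 SD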;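 note: more negative B-score means stronger inhibition of thallium flux through KCNK3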
hERG protect: hERG (human) protection from proarrhythmic block; Q12809; CHO-hERG, FluxOR thallium flux, dofetilide IC70 present; activation (rescue from dofetilide block), less the hit threshold, % at 10 µM; 310,000 compounds, 0.51% hits;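 active = activation above the mean of controls blocked by dofetilide plus 5 SD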;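 note: thallium influx through hERG after potassium depolarization seen as dye fluorescence rise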
Cl transport mod: KCC2 (human) Cl- transport modulation; AID 1456; 190,000 compounds, 2.2% hits; Q9H2X9; KCC2 cells, thallium flux FluoZin-2 fluorescence; B-score of Tl+ flux slope (higher = more flux/activation; lower = inhibition) at 10 µM;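 active = thallium flux slope and its plate-corrected score both differing from the plate sample mean at a set confidence after two filtering rounds, in either direction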;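 note: slope of fluorescence scaled to starting intensity during 10 to 20 s after thallium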
KCC2 secondary: KCC2 (human) modulation, secondary assay. HEK293-KCC2, thallium flux, FluoZin2 fluorescence; stronger effect = higher value. shares compounds with Cl transport mod. 3,700 compounds, 15% hits. normalised thallium flux (F/F0 slope) at 10 µM;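 active = thallium flux slope above the same plate's solvent-only control mean plus 3 SD; inconclusive = the two replicate wells disagree; inactive = no significant difference from solvent-only control wells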
KCC2 bumet counter: bumetanide-insensitive thallium flux in KCC2 cells with ouabain, counter-screen. shares compounds with Cl transport mod. HEK293-KCC2 + bumetanide/ouabain, thallium flux FluoZin2; stronger effect = higher value. normalized thallium flux at 10 µM. 3,700 compounds, 49% hits;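 active = thallium entry rate above the same plate's blocked-transporter control wells by more than 3 SD; inconclusive = the two repeat wells disagree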;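 note: raw slope of fluorescence over initial fluorescence between 10 and 20 s after thallium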
KCC2 secondary2: confirmation of human KCC2 transport modulators; shares compounds with Cl transport mod; HEK293-KCC2, thallium flux FluoZin2 fluorescence; actives lie on both sides; F/F0 rise rate, 10–20 s post-thallium; normalized thallium flux at 10 µM; 3,700 compounds, 23% hits; AID 1715;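 active = thallium flux slope more than 3 SD above or below the plate's solvent-only control mean, mostly below; inconclusive = the two repeat wells disagreed; inactive = no significant shift from solvent-only controls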;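 note: raw slope with 0.1% DMSO as baseline and bumetanide as block control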
HEK293 Tl flux: acts in parental HEK cells, KCC2 counter-screen; shares compounds with Cl transport mod; HEK293 parental cells, thallium flux FluoZin2, ouabain; baseline-ratio fluorescence slope, 10–20 s after thallium; thallium flux rate (normalised fluorescence) at 10 µM; 3,700 compounds, 46% hits;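 active = thallium flux rate significantly above the same plate's solvent-only control wells, beyond their mean plus 3 SD; inconclusive = the two replicate wells gave conflicting results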
KCC2 ouabain: modulates human KCC2 on retest with ouabain; raw Tl+ flux slope (below DMSO = inhibition, above = activation) at 10 µM; HEK293-KCC2, thallium flux FluoZin2 fluorescence; bidirectional: low = inhibitor, high = activator; 3,700 compounds, 48% hits; shares compounds with Cl transport mod; AID 1717;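 active = thallium flux slope beyond 3 SD from same-plate DMSO control mean in most replicates, usually higher, sometimes lower; inconclusive = repeat tests gave conflicting results; inactive = no significant difference from controls in most replicates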;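 note: slope of initial-normalized fluorescence between seconds 10 and 20 after thallium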
HEK counter2: acts in parental HEK cells, second KCC2 counter-screen; thallium flux slope at 10 µM; 3,700 compounds, 33% hits; AID 1718; shares compounds with Cl transport mod; HEK293 parental, thallium flux FluoZin-2 fluorescence slope;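 active = thallium flux slope above the same plate's solvent-control mean plus 3 SD in both duplicate wells; inconclusive = duplicate wells that disagreed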;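 note: run without ouabain in cells lacking the KCC2 cotransporter; slope of fluorescence scaled to its starting value between 10 and 20 s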
* hit, by the source's call; i = inactive; ? = inconclusive; . = no result shown.

SMILES | KCNQ1 act | KCNQ1 block | KCNK9 inh | KCNK3 block | hERG protect | Cl transport mod | KCC2 secondary | KCC2 bumet counter | KCC2 secondary2 | HEK293 Tl flux | KCC2 ouabain | HEK counter2
CCn1c(CSc2nc3ccccc3n2C)nc2ccccc21 | i | i | i | i | -10.1 | -3.99* | ? | 0.00376 | 0.0221* | ? | 0.0142* | 0.00948
Cn1nc(N)c2c(-c3ccccc3)c(C#N)c(N)nc21 | i | i | i | i | -7.3 | 1.16 | . | . | . | . | . | .
Cc1ccccc1C(=O)Nc1cccc(NC(=O)Cn2cnc3c(=O)n(C)c(=O)n(C)c32)c1 | i | i | i | i | -10.9 | 0.0812 | . | . | . | . | . | .
Fc1ccc(N2CCN(C(=S)NCC3CCCO3)CC2)cc1 (stereo not drawn) | i | i | i | i | -7.7 | -2.63* | 0.00667 | 0.00586 | 0.028 | 0.0063 | ? | 0.00939
Cc1ccc(NCc2ccc(Cl)nc2)c(NCc2ccc(Cl)nc2)c1 | i | i | i | i | -7.2 | -0.234 | . | . | . | . | . | .
c1ccc(-n2cnc3cc(NCc4ccncc4)ccc32)cc1 | i | i | i | i | -7.5 | -4.37* | 0.00559 | 0.00451 | 0.0249* | 0.00738 | ? | 0.00951
Nc1nc(SCC(=O)Nc2ccc([N+](=O)[O-])cc2Br)n[nH]1 | i | i | i | i | -8.2 | 0.791 | . | . | . | . | . | .
C/C(=N\NC(=O)c1cc(C)nc2ccccc12)c1ccco1 | i | i | i | i | -13.7 | 0.762 | . | . | . | . | . | .
C/C(=C\C=C(C#N)C#N)c1cc(C#N)c(N)o1 | i | i | i | i | -12.8 | i | . | . | . | . | . | .
O=C(O)CSc1nnc(-c2ccc(Cl)cc2)n1-c1ccccc1 | i | i | i | i | -1.3 | . | . | . | . | . | . | .
O=C(/C=C/c1cccs1)Nc1scc(-c2ccccc2)c1C(=O)O | i | i | i | i | -15.9 | -4.23* | 0.00804 | ? | 0.0208* | 0.00805 | 0.0135* | 0.00999
Oc1c(N=NC(=S)Nc2ccccc2F)c2ccccc2n1Cc1ccccc1 | 10* | i | i | i | 58.8* | 20.6* | ? | 0.046* | 0.0324 | ? | 0.0298* | ?
O=S(=O)(NCc1ccccc1)c1ccc(Cl)c(S(=O)(=O)NCc2ccccc2)c1 | i | i | i | i | -9.4 | . | 0.00759 | 0.00628 | ? | 0.00613 | 0.0129* | 0.00974
CCOc1ccc(/C=N/n2cc(-c3ccccc3)[nH]c2=S)cc1 | i | i | i | i | -10.1 | 27.7* | ? | 0.0569* | 0.0326 | 0.0265* | 0.0533* | 0.0123*
CSc1ccccc1NC(=O)c1ccc(N2CC3CC(C2)c2cccc(=O)n2C3)c(NC(=O)c2ccncc2)c1 (stereo not drawn) | i | i | i | i | -16.6 | . | . | . | . | . | . | .
Oc1cc(Cc2ccccc2)cnc1CN1CCOCC1 | i | i | i | i | -4.7 | -0.00847 | . | . | . | . | . | .
CC(C)N(C)C(=O)C(=O)c1cccn1-c1cccc(Cl)c1C#N | i | i | i | i | -10.5 | 0.697 | . | . | . | . | . | .
